We go through five molecules from ChEMBL document CHEMBL1156185, “A class of 3S-2-aminoacyltetrahydro-beta-carboline-3-carboxylic acids: their facile synthesis, inhibition for platelet activation, and high in vivo anti-thrombotic potency” (J Med Chem, 2010).

SMILES strings stand for the structures. pIC50: −log10 of the molar value.

Test system in one assay: not listed separately
The assay is described as follows: Antiplatelet aggregation activity against platelet-activating factor-induced pig platelet aggregation after 5 mins by aggregometer. The conditions noted are these: Sus scrofa. Format: functional, cell-based. The method in brief:
(§1)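 Pig blood from six pigs was spun at 1000 rpm for 10 min to give PRP, then at 1500g for 10 min to give PPP. PRP was adjusted to 2 × 10⁸ platelets/mL with autologous PPP. Test agent or NS was added at final 100 µM–1 nM. Agonists were at final concentrations of ADP 10 µM, AA 350 µM, PAF 0.1 µM and thrombin 0.1 U/mL. Light-transmission peak was read at 37 °C over 5 min, in sextuplicate. IC50 was taken from the concentration–inhibition curve.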
As to `N[C@@H](Cc1c[nH]c2ccccc12)C(=O)N1Cc2[nH]c3ccccc3c2C[C@H]1C(=O)O`, the pIC50 was 7.77.
Same read-out and setting: the value for `N[C@@H](CC(=O)O)C(=O)N1Cc2[nH]c3ccccc3c2C[C@H]1C(=O)O` was 7.88; that for `N[C@@H](CCC(=O)O)C(=O)N1Cc2[nH]c3ccccc3c2C[C@H]1C(=O)O` was 7.83; that for `N[C@@H](Cc1cnc[nH]1)C(=O)N1Cc2[nH]c3ccccc3c2C[C@H]1C(=O)O` was 7.81.
Still for that read-out and setting: with `N=C(N)NCCC[C@H](N)C(=O)N1Cc2[nH]c3ccccc3c2C[C@H]1C(=O)O` the figure was 7.74.

The subject of the next assay is Platelet. The assay is described as follows: Ratio of IC50 for platelet-activating factor-induced pig platelet aggregation to IC50 for ADP-induced pig platelet aggregation. In kind it is functional, Sus scrofa.
Conditions: not given
The method in brief:
(§2)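 Fold ratios of IC50 values. Each IC50 came from pig PRP (2 × 10⁸ platelets/mL) light-transmission aggregometry at 37 °C for 5 min, in sextuplicate, with final ADP 10 µM, AA 350 µM, PAF 0.1 µM or thrombin 0.1 U/mL.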
For the molecule `N[C@@H](Cc1c[nH]c2ccccc12)C(=O)N1Cc2[nH]c3ccccc3c2C[C@H]1C(=O)O`, the Ratio IC50 stood at 1.6.
Same read-out and setting: the value for `N[C@@H](CC(=O)O)C(=O)N1Cc2[nH]c3ccccc3c2C[C@H]1C(=O)O` was 2.
Still for that read-out and setting: the value for `N[C@@H](CCC(=O)O)C(=O)N1Cc2[nH]c3ccccc3c2C[C@H]1C(=O)O` was 1.4.
On the same count and under the same terms, the value for `N[C@@H](Cc1cnc[nH]1)C(=O)N1Cc2[nH]c3ccccc3c2C[C@H]1C(=O)O` was 2.1; that for `N=C(N)NCCC[C@H](N)C(=O)N1Cc2[nH]c3ccccc3c2C[C@H]1C(=O)O` was 1.9.

In another assay the test system is Rattus norvegicus. The assay is described as follows: Antithrombotic activity in Wistar rat arterioveinos cannula model assessed as reduction of thrombus weight at 100 nmol/kg, iv.
Conditions: not given
Format: functional. The method in brief: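 Male Wistar rats, 250–300 g. Agents were dissolved in NS and kept on ice. Heparin sodium was injected into a thread-containing polyethylene cannula, then NS or agent was injected intravenously. The cannula joined the right carotid artery to the left jugular vein, and blood flowed through it for 15 min. Wet thrombus weight on the thread was recorded as mean ± SD, n = 12.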
For `N[C@@H](Cc1c[nH]c2ccccc12)C(=O)N1Cc2[nH]c3ccccc3c2C[C@H]1C(=O)O`, the Thrombus weight is 18.43 mg.
On the same count and under the same terms, with `N[C@@H](CC(=O)O)C(=O)N1Cc2[nH]c3ccccc3c2C[C@H]1C(=O)O` the figure was 14.4 mg; with `N[C@@H](CCC(=O)O)C(=O)N1Cc2[nH]c3ccccc3c2C[C@H]1C(=O)O`, 16.6 mg.
Still for that read-out and setting: with `N[C@@H](Cc1cnc[nH]1)C(=O)N1Cc2[nH]c3ccccc3c2C[C@H]1C(=O)O` the figure was 15.89 mg; with `N=C(N)NCCC[C@H](N)C(=O)N1Cc2[nH]c3ccccc3c2C[C@H]1C(=O)O`, 16.68 mg.

The subject of another assay is Platelet. The assay is described as follows: Ratio of TCCA IC50 to compound IC50 for ADP-induced pig platelet aggregation. Format: functional, Sus scrofa.
Conditions: not given
An outline of the steps:
as §2
As for `N[C@@H](Cc1c[nH]c2ccccc12)C(=O)N1Cc2[nH]c3ccccc3c2C[C@H]1C(=O)O`, the Ratio IC50 was found to be 67.
Take `N[C@@H](CC(=O)O)C(=O)N1Cc2[nH]c3ccccc3c2C[C@H]1C(=O)O`: the Ratio IC50 turned out to be 106.
Regarding `N[C@@H](CCC(=O)O)C(=O)N1Cc2[nH]c3ccccc3c2C[C@H]1C(=O)O`, the Ratio IC50 came out at 68.
Still for that read-out and setting: with `N[C@@H](Cc1cnc[nH]1)C(=O)N1Cc2[nH]c3ccccc3c2C[C@H]1C(=O)O` the figure was 96.
As to `N=C(N)NCCC[C@H](N)C(=O)N1Cc2[nH]c3ccccc3c2C[C@H]1C(=O)O`, the Ratio IC50 came to 74.

Test system in the next assay: not listed separately
The assay is described as follows: Antiplatelet aggregation activity against thrombin-induced pig platelet aggregation after 5 mins by aggregometer. The conditions noted are these: Sus scrofa. Format: functional, cell-based. The method in brief:
as §1
`N[C@@H](Cc1c[nH]c2ccccc12)C(=O)N1Cc2[nH]c3ccccc3c2C[C@H]1C(=O)O` gave a pIC50 of 7.53.
The same measure, in the same setting: the value for `N[C@@H](CC(=O)O)C(=O)N1Cc2[nH]c3ccccc3c2C[C@H]1C(=O)O` was 7.57.
The same measure, in the same setting: the value for `N[C@@H](CCC(=O)O)C(=O)N1Cc2[nH]c3ccccc3c2C[C@H]1C(=O)O` was 7.51; that for `N[C@@H](Cc1cnc[nH]1)C(=O)N1Cc2[nH]c3ccccc3c2C[C@H]1C(=O)O` was 7.54; that for `N=C(N)NCCC[C@H](N)C(=O)N1Cc2[nH]c3ccccc3c2C[C@H]1C(=O)O` was 7.53.

Test system in a further assay: not listed separately
The assay is described as follows: Antiplatelet aggregation activity against arachidonic acid-induced pig platelet aggregation after 5 mins by aggregometer. Format: functional, cell-based. The conditions noted are these: Sus scrofa. The method in brief: as §1
For the molecule `N[C@@H](Cc1c[nH]c2ccccc12)C(=O)N1Cc2[nH]c3ccccc3c2C[C@H]1C(=O)O`, the pIC50 is 7.55.
Same read-out and setting: the value for `N[C@@H](CC(=O)O)C(=O)N1Cc2[nH]c3ccccc3c2C[C@H]1C(=O)O` was 7.62; that for `N[C@@H](CCC(=O)O)C(=O)N1Cc2[nH]c3ccccc3c2C[C@H]1C(=O)O` was 7.53.
Turning to `N[C@@H](Cc1cnc[nH]1)C(=O)N1Cc2[nH]c3ccccc3c2C[C@H]1C(=O)O`, the pIC50 was 7.60.
Same read-out and setting: the value for `N=C(N)NCCC[C@H](N)C(=O)N1Cc2[nH]c3ccccc3c2C[C@H]1C(=O)O` was 7.56.

The subject of another assay is Platelet. The assay is described as follows: Ratio of IC50 for thrombin-induced pig platelet aggregation to IC50 for ADP-induced pig platelet aggregation. In kind it is functional, Sus scrofa.
Conditions: not given
An outline of the steps:
as §2
In the case of `N[C@@H](Cc1c[nH]c2ccccc12)C(=O)N1Cc2[nH]c3ccccc3c2C[C@H]1C(=O)O`, the Ratio IC50 turned out to be 2.8.
Still for that read-out and setting: with `N[C@@H](CC(=O)O)C(=O)N1Cc2[nH]c3ccccc3c2C[C@H]1C(=O)O` the figure was 4; with `N[C@@H](CCC(=O)O)C(=O)N1Cc2[nH]c3ccccc3c2C[C@H]1C(=O)O`, 3.
Still for that read-out and setting: the value for `N[C@@H](Cc1cnc[nH]1)C(=O)N1Cc2[nH]c3ccccc3c2C[C@H]1C(=O)O` was 4.
Still for that read-out and setting: with `N=C(N)NCCC[C@H](N)C(=O)N1Cc2[nH]c3ccccc3c2C[C@H]1C(=O)O` the figure was 3.1.

Test system in the next assay: not listed separately
The assay is described as follows: Antiplatelet aggregation activity against ADP-induced pig platelet aggregation after 5 mins by aggregometer. In kind it is functional, cell-based. The conditions noted are these: Sus scrofa. The method in brief:
as §1
With `N[C@@H](Cc1c[nH]c2ccccc12)C(=O)N1Cc2[nH]c3ccccc3c2C[C@H]1C(=O)O`, the pIC50 was 7.98.
In the case of `N[C@@H](CC(=O)O)C(=O)N1Cc2[nH]c3ccccc3c2C[C@H]1C(=O)O`, the pIC50 was 8.18.
The same measure, in the same setting: the value for `N[C@@H](CCC(=O)O)C(=O)N1Cc2[nH]c3ccccc3c2C[C@H]1C(=O)O` was 7.99.
The same measure, in the same setting: with `N[C@@H](Cc1cnc[nH]1)C(=O)N1Cc2[nH]c3ccccc3c2C[C@H]1C(=O)O` the figure was 8.14.
For the molecule `N=C(N)NCCC[C@H](N)C(=O)N1Cc2[nH]c3ccccc3c2C[C@H]1C(=O)O`, the pIC50 is 8.02.

The next assay deals with Platelet. The assay is described as follows: Ratio of IC50 for arachidonic acid-induced pig platelet aggregation to IC50 for ADP-induced pig platelet aggregation. Format: functional, Sus scrofa.
Conditions: not given
The method in brief: as §2
On to `N[C@@H](Cc1c[nH]c2ccccc12)C(=O)N1Cc2[nH]c3ccccc3c2C[C@H]1C(=O)O`, for which the “Ratio IC50” value is 2.7.
Take `N[C@@H](CC(=O)O)C(=O)N1Cc2[nH]c3ccccc3c2C[C@H]1C(=O)O`: the Ratio IC50 came out at 3.6.
On the same count and under the same terms, with `N[C@@H](CCC(=O)O)C(=O)N1Cc2[nH]c3ccccc3c2C[C@H]1C(=O)O` the figure was 2.9.
Still for that read-out and setting: with `N[C@@H](Cc1cnc[nH]1)C(=O)N1Cc2[nH]c3ccccc3c2C[C@H]1C(=O)O` the figure was 3.4.
With `N=C(N)NCCC[C@H](N)C(=O)N1Cc2[nH]c3ccccc3c2C[C@H]1C(=O)O`, the Ratio IC50 was 2.9.
